Screening data: PubChem, Broad Institute
The list is not random: actives were taken first. Their share in the collection is about 2.2%.
S100A4 inh HTS: S100A4-myosin IIA interaction inhibition. S100A4/TAMRA-MyoIIA peptide fluorescence polarization. inhibition, % at 10.7 µM. P26447. actives 0.14% (n = 360,000);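 active = mean inhibition of at least 70% across replicates, with every replicate also reaching that level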
Target sequence (P26447 whole entry, looked up): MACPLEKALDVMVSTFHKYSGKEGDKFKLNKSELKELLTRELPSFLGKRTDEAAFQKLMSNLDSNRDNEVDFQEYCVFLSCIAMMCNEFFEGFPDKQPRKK
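incubation = readout 5 min after mixing, signal stable up to 60 min | system = S100A4 monomer protein | buffer or medium = HEPES pH 7.2 with CaCl2, KCl, NaCl, DTT, Triton | benchmarks = neutral control DMSO, positive control TFP | also added = fluorescent myosin IIA peptide, 5 nM | compound dosing = one concentration per compound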
CFTR F508del cor: correctors of CFTR F508del function in bronchial epithelial cells; CFBE cells, YFP halide quenching; stimulated with forskolin plus potentiator P3; % fluorescence drop versus neutral controls; activity (quench increase), % at 7.58 µM; actives 0.36% (n = 350,000); AID 720511;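 active = mean added fluorescence quench of at least 8% versus neutral control, with both replicates also reaching 8%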;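 note: cells transiently co-express mutant CFTR-F508del with the halide-sensitive YFP; corrector assay measuring rescue of mutant channel to the surface after 24 h compound exposure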
FGF22 binding: binders of recombinant human FGF22 by thermal shift; Q9HCT0; SYPRO orange fluorescence; percent of sucrose octasulfate shift, DMSO zero; activity (Tm shift, normalised), % at 9.99 µM; actives 1.5% (n = 340,000); AID 651658;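 active = mean Tm shift, scaled 0 neutral to 100 positive control, at about 1.3% or above, every replicate too, limit read from the data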
Target sequence (Q9HCT0 whole entry, looked up): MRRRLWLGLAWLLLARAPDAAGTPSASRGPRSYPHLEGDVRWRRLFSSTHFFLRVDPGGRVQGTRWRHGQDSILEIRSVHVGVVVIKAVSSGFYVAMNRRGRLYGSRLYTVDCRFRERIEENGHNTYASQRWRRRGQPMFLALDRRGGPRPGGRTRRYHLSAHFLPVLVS
dFosB activator: enhances mouse delta FosB homodimer DNA binding; actives 0.99% (n = 340,000); purified delta FosB, TAMRA-CDK5 oligo fluorescence polarization; percent of positive-control signal above neutral wells; P13346; activation, % at 25 µM;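 active = mean activation above about 17%, with every replicate also reaching it, limit read from the data, passing the limit was not always enough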
Target sequence (P13346 whole entry, looked up): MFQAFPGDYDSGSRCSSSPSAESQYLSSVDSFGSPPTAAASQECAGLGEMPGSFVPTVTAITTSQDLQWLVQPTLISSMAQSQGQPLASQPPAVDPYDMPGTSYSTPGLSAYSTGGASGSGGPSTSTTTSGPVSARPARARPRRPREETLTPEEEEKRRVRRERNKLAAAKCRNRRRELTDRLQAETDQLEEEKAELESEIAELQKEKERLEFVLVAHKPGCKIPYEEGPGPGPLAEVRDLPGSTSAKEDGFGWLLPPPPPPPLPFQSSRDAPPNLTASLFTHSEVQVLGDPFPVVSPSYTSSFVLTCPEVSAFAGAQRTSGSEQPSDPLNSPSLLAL
Starred values were filed as active, the others as inactive; ? = inconclusive; . = not tested or not shown; + = active, no number; ! = not confirmed by another sample.

SMILES | S100A4 inh HTS | CFTR F508del cor | FGF22 binding | dFosB activator
CCn1c(-c2ccccc2)c(C(=O)CCl)c2ccccc21 | 1 | 4 | 0 | -10
CCCN(C)C[C@H]1OCCCC[C@@H](C)Oc2ccc(NS(=O)(=O)c3ccc(OC)cc3)cc2C(=O)N([C@@H](C)CO)C[C@H]1C | . | 2 | . | .
CC(=O)N1[C@H](CO)[C@@H](c2ccccc2)C12CN(C(=O)c1cnccn1)C2 | -3 | 1 | 0 | .
N=c1n(Cc2ccccc2)c2ccccc2n1CC(O)COc1ccc(Cl)cc1Cl (configuration not stated) | 0 | . | 43 | 30*
CC1(C)CC(NCCN2CCN(C3=CC(=C(C#N)C#N)CC(C)(C)C3)CC2)=CC(=C(C#N)C#N)C1 | -2 | -4 | 45* | -12
CCOC(=O)c1ccc(NC(=O)C2CC(=O)N=C(N)S2)cc1 (configuration not stated) | 1 | 2 | 43* | -4
CN1c2ccc(-c3ccc(F)cc3)cc2[C@@H]2[C@@H](CCN2S(=O)(=O)c2cccc(F)c2)[C@@H]1CO | -5 | 1 | 0 | .
CCCCC(=NCCc1c(C)[nH]c2ccc(OC)cc12)C1=C(O)CC(c2ccccc2)CC1=O (configuration not stated) | -5 | 11* | 41 | -2
Cc1ccc2nc(SCc3nc4c(cnn4-c4ccccc4)c(=O)[nH]3)[nH]c2c1 | . | . | . | -2
COc1ccc(NC(=O)Cn2nnc(-c3ccccc3NC(=O)c3cccs3)n2)cc1 | . | . | . | -2
COc1cc2[nH]c(=O)n(CCCCCC(=O)NCCCN3CCC(C)CC3)c(=O)c2cc1OC | . | . | . | 4
COC(=O)CNC(=O)COC(=O)/C=C/c1ccc2ccccc2n1 | -1 | 0 | 43* | 0
O=C(O)c1ccc(/C=N/n2cc(-c3ccccc3)[nH]c2=S)cc1 | -1 | 0 | 0 | -6
O=C(NC1CCCC1)[C@@H]1[C@@H](CO)[C@@H]2Cn3c(ccc(-c4cccnc4)c3=O)[C@H]1N2CCc1ccccc1 | -42 | 2 | 0 | .
CN(C)CCNC(=O)/C(=C/c1ccc(-c2ccc(Cl)cc2Cl)o1)NC(=O)c1ccccc1 | . | . | . | 35*
COc1cccc(C(=O)Nc2sc3c(c2C#N)CCN(C(C)=O)C3)c1 | 6 | 14* | 0 | -10
O=C(CN1CCCC1)OCCCc1ccccc1 | 4 | 3 | 44* | 4
O=C(c1ccc(C(F)(F)F)cc1)C1CCCN(C(=O)CN2C(=O)CSC2=O)C1 (configuration not stated) | 12 | -1 | 0 | -9
COc1ccc(N(CC(=O)Nc2ccc(F)cc2)S(=O)(=O)c2ccccc2[N+](=O)[O-])c(OC)c1 | -41 | 3 | 43* | -5
O=C(c1ccc(C(F)(F)F)cc1)C1CCCN(C(=O)CN2CCCC2=O)C1 (configuration not stated) | -7 | . | 43* | 4
CCN1CCCC1CNC(=O)c1ccc2c(c1)NC(=O)/C(=C\c1ccc(C)cc1)S2 (configuration not stated) | -3 | 3 | 0 | 39*
Nc1nn(-c2ccccc2)c(N)c1N=Nc1cccc(F)c1 | -3 | 11* | 0 | .
COc1cccc(/C=C2/Sc3ccc(C(=O)NCCN4CCCC4)cc3NC2=O)c1 | 1 | 1 | 0 | 36*
Cc1ccc(S(=O)(=O)Nc2ccc3c(c2)CC(=O)N([C@@H](C)CO)C[C@@H](C)[C@H](CN(C)S(C)(=O)=O)O3)cc1 | -2 | -3 | -1 | .
CS(=O)(=O)c1nc(S(=O)(=O)c2ccc(Cl)cc2)c(NCCCN2CCOCC2)s1 | -1 | -1 | 0 | 1
SMILES | S100A4 inh HTS | CFTR F508del cor | FGF22 binding | dFosB activator
C/C=C/c1ccc([C@@H]2[C@H](CO)N(CC3CCOCC3)C23CN(C(=O)COC)C3)cc1 | -4 | -6 | . | .
CC=Cc1ccc2n(c1=O)C[C@H]1[C@H](CO)[C@@H](C(=O)NC3Cc4ccccc4C3)[C@@H]2N1C(C)=O (mixture of isomers) | 3 | . | 0 | .
CCOc1nc(N2CCOCC2)nc(C)c1[N+](=O)[O-] | 1 | 1 | 44* | 2
O=C(COC(=O)c1cccnc1Cl)NCCc1ccccc1 | -3 | -1 | 0 | -3
O=C(C1CCCC1)N1CC(=O)N2[C@H](CO)[C@H](c3ccc(-c4ccccc4F)cc3)[C@@H]2C1 | 46 | -1 | . | .
COc1ccc(S(=O)(=O)Nc2ccc3c(c2)C(=O)N(C)C[C@@H](OC)[C@@H](C)CN[C@H](C)CO3)cc1 | -10 | -2 | . | .
CN1CCN(C(=O)/C(=C/c2ccccc2)c2ccccc2)CC1 | . | . | . | -1
CC1Cc2nc(SCC(=O)N3CCOCC3)n(-c3ccccc3)c(=O)c2S1 (configuration not stated) | -13 | 8.3* | 0 | -3
CCS(=O)(=O)c1nc(S(=O)(=O)c2ccc(Cl)cc2)c(NCc2ccccn2)s1 | -21 | 2 | 44* | -11
O=C(C[C@H]1C[C@H]2c3cc(NC(=O)C4CCOCC4)ccc3O[C@H]2[C@H](CO)O1)NCc1ccc2c(c1)OCO2 | 21 | -4 | 0 | .
C[C@@H]1CCCCO[C@H](CN(C)C(=O)c2ccncc2)[C@H](C)CN([C@H](C)CO)C(=O)c2cc(NC(=O)C3CCCCC3)ccc2O1 | -1 | -3 | 0 | .
OCCCNc1c2ccccc2nc2ccccc12 | -5 | 5 | 0 | 19*
CC=Cc1ccc2n(c1=O)C[C@H]1[C@H](CO)[C@@H](C(=O)NCC3CC3)[C@@H]2N1C(=O)C1CC1 (mixture of isomers) | -3 | 1 | 0 | .
O=C(NC1CCC1)[C@H]1[C@H](CO)[C@H]2Cn3c(ccc(C4=CCCC4)c3=O)[C@@H]1N2CC1CC1 | -1 | -2 | 0 | .
CN1CCN(C(=O)c2cc(Oc3c(F)c(F)c(F)c(F)c3F)cc(C(=O)N3CCN(C)CC3)c2)CC1 | 0 | 0 | 44* | -7
Cc1cc(OCC(=O)NCCc2ccc(Cl)cc2)c2c(C)cc(=O)oc2c1 | -7 | -4 | 43* | ?
C[C@H](CO)N1C[C@H](C)[C@H](CN(C)C(=O)Nc2ccc3c(c2)OCO3)Oc2ncc(-c3cncnc3)cc2C1=O | -4 | -1 | 0 | .
O=C(Nc1ccc(Cl)cn1)c1cccc2ccccc12 | 0 | 13* | 0 | -6
Nc1ccc(S(=O)(=O)Nc2cnc3ccccc3n2)cc1 | -3 | 11*! | 0 | -3
O=C(C[C@H]1CC[C@H]2[C@@H](COC[C@H](O)CN2Cc2cc(F)ccc2F)O1)NCc1ccc(Cl)cc1 | -3 | 1 | 0 | .
COC(=O)c1ccccc1-c1ccc(/C=N/NC(=O)c2cc3ccccc3o2)o1 | . | . | . | -8
CCCCCCSc1nnc2[nH]c(=O)cc(N)n12 | 0 | . | 0 | -10
COc1ccc(S(=O)(=O)N2C[C@H](O)COC[C@H]3O[C@@H](CC(=O)NCCN4CCCCC4)CC[C@@H]32)cc1 | -3 | 1 | 0 | .
O=C(c1ccccn1)N1CCN(S(=O)(=O)c2ccccc2)CC1 | -1 | 1 | 43* | 1
COc1cccc(/C=C/C(=O)OCC(=O)NCC2CCCO2)c1 (configuration not stated) | . | . | . | -1
